Assay outcomes deposited in PubChem BioAssay by Broad Institute.
An excerpt weighted towards active compounds, which were near 4.4% of everything screened.
HSF1 activator – increases HSF-1 driven luciferase reporter signal. NIH3T3-HGL HSF-1 luciferase reporter, MG132, 8 h; 100% = twice DMSO control signal. activation, % at 9 µM. 300,000 compounds, 1.7% hits. AID 504408;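 active means mean replicate activation of at least 50% with a set share of replicates each reaching 50%; inconclusive means only one of those two conditions met; inactive means mean below 50% and too few replicates reaching it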;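 further: 0% = median of the neutral control wells and 100% = twice that signal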
Calb FLC – C. albicans growth modulation with fluconazole | C. albicans CaCi-2 + fluconazole, Alamar Blue growth, 48 h | growth inhibition, % (concentration not given with the values) | AID 1979 | 300,000 compounds, 0.57% hits;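 active means growth inhibition above about 58% in most replicates, limit read from the data, passing the limit was not always enough; inconclusive means exactly half the replicates above a set limit; inactive means most replicates below a set limit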;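 further: all wells also contain fluconazole at 8 µg/ml as a sub-toxic cotreatment; 0% = median of DMSO wells and 100% = median of geldanamycin control wells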
HSF1 inh – HSF1 inhibition; NIH3T3-HGL HSE-luciferase, MG132-induced, luminescence 8 h; stronger effect = lower value; 300,000 compounds, 0.77% hits; activity change, negative = inhibition, % at 7.5 µM (by protocol);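 active means more than half of replicate wells show activity change below -50%, luminescence cut by over half; inconclusive means some wells, but at most half, below -50%; inactive means no replicate well below -50%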;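 further: luciferase reports HSF-1 transcriptional activity via heat shock element; 0% = median of DMSO wells and -100% = zero luminescence signal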
T cruzi inh – T. cruzi replication inhibition. T. cruzi beta-gal in NIH3T3, luminescence, 90 h. inhibition, % (no concentration beside the values). 300,000 compounds, 1.4% hits;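 active means mean inhibition across valid replicates above about 55%, limit read from the data; inconclusive means mean below that limit but half or more replicates reach it; inactive means mean below it, under half of replicates reach it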;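 further: signal also drops with host cell toxicity which is not excluded here; 0% = plate median of DMSO wells and 100% = zero luminescence signal; higher percent means less beta-gal luminescence so fewer parasites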
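System: mouse NIH/3T3 fibroblasts infected with β-gal-expressing T. cruzi Tulahuen C4 / Input: NIH/3T3 cells, 5,000 per well / Buffer or medium: Low-serum DMEM with 2% FBS / Probe or stimulus: 5000 reporter trypomastigotes per well / Schedule: ≥90 h infection period, 3 h prior cell attachment / Measured by: GalScreen luminescence, 60 min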
HIF activator – HIF pathway transcriptional activation | U2OS HRE-luciferase reporter, luminescence; normalized: DMSO 0%, desferrioxamine 100% | activation, % at 7.5 µM (by protocol) | 300,000 compounds, 0.32% hits;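 active means mean activation of at least 10% of the iron chelator positive control signal, with at least half of replicates also reaching 10%; inconclusive means mean and replicate majority disagree about reaching 10%; inactive means mean and most replicates under 10%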
Active calls of the source: *; ? = inconclusive; · = no result given.

SMILES	HSF1 activator	Calb FLC	HSF1 inh	T cruzi inh	HIF activator
CSc1ccc(/C=C/C(=O)c2ccc(O)cc2)cc1	60*	42	58	9	1
O=C(C1=C[C@@H](c2ccccc2)C[C@@H](OCc2ccc(CO)cc2)O1)N1CCN(Cc2ccc3c(c2)OCO3)CC1	-22	-14	-12	53	3
Oc1cccc(-c2nc3ccc4ccccc4c3c3c2CCC3)c1	59*	32	37	29	3
CCCc1cc(-c2nc(N)ncc2-c2ccc3c(c2)OCCCO3)c(O)cc1OC	21	-3	2	58*	0
CC(C)(C)NC(=O)COC(=O)c1ccc(NC(=O)CC#N)cc1	17	3	-3	2	0
N=C1SCC(=O)N1c1ncc(Cc2cccc(Cl)c2)s1	28	13	4	15	-1
Cc1cccc(N(C(=O)c2ccc(CN3CCOCC3)o2)C(C(=O)NC(C)(C)C)c2ccc(F)cc2)c1 (stereo unspecified)	64*	8	8	10	0
Cc1ccc(CNC(=O)CN(C2CCCCC2)S(C)(=O)=O)cc1	4	-1	-3	5	-3
CCN(C(=O)COC(=O)c1ccc(C)c(S(=O)(=O)N2CCCCC2)c1)C1CCS(=O)(=O)C1 (stereo unspecified)	-5	-2	-4	-4	1
CCOc1ccc(CN2CCN(Cc3[nH]c4ccc(OC)cc4c3C)CC2CCO)cc1 (stereo unspecified)	12	21	6	72*	0
Cc1ccc2c(C(=O)CNc3nncs3)c(C)[nH]c2c1	-2	-2	-3	-1	0
COc1cc(C(=O)Nc2ccc(S(=O)(=O)N(C)c3ccccc3)cc2)cc(OC)c1OC	102*	14	49	13	0
CC(C(=O)Nc1ccon1)N1C(=O)c2ccccc2S1(=O)=O (stereo unspecified)	3	·	-3	-12	-13
O=S(=O)(Cc1ccccc1)NCC1CCCN(Cc2ccc(F)c(F)c2)C1 (stereo unspecified)	6	-19	3	61*	0
CCC(=O)CCC(=O)c1ccc2ccccc2c1	-70	-10	-58*	-11	1
Cc1ccc(C(=O)N/C(=C\c2ccc(-c3ccc(Cl)cc3)o2)C(=O)NCCCN(C)C)cc1	0	?	-5	56*	0
CN(C)c1cc[n+](CC(=O)c2ccc(-c3ccccc3)cc2)cc1	-8	112*	-8	56*	0
CC(C)OC(=O)Cc1nc2sc(-c3ccccc3)cc2c(=O)[nH]1	52*	1	28	-2	4
CCOC(=O)CSc1cc(CS(C)(=O)=O)nc(-c2ccccn2)n1	-70	-14	-61*	-9	0
Cc1ccc(C#N)c(SCc2nnc(-c3ccc(Cl)cc3)o2)n1	-86	1	-84*	16	-2
CCCNC(=S)N1CCC(C(=O)c2ccc3c(c2)OCCO3)CC1	-2	-14	7	-5	0
Cc1ccc(CN(C)C(=O)C2CCC(=O)N(C3CCCCCC3)C2)cc1 (stereo unspecified)	5	3	8	8	0
COc1ccc2nc3sc(C(=O)NCc4cccs4)c(N)c3cc2c1	55*	-2	31	9	2
O=C1C(Cc2ccccc2O)NC(=S)N1c1ccccc1 (stereo unspecified)	-14	-8	2	-15	0
CC(C)CN(C(=O)CN(C)C(=O)Cc1ccccc1Cl)c1c(N)n(CC(C)C)c(=O)[nH]c1=O	20	60	-1	-1	0
SMILES	HSF1 activator	Calb FLC	HSF1 inh	T cruzi inh	HIF activator
COc1cc(OC)c(-c2cc(C(=O)O)ccc2OC)c(OC)c1	-8	-1	7	-16	-1
COc1ccc(Oc2ccc(/C=C/C(=O)c3ccc(O)cc3)cc2[N+](=O)[O-])cc1	77*	-7	34	4	3
O=C(Cn1nnc(-c2ccccc2)n1)N/N=C/c1ccco1	2	8	-10	-9	-1
CC(C)OC(=O)c1sc2nc(-c3ccccc3)ccc2c1N	-71	13	-67*	19	0
O=S(=O)(c1ccc(NC(=S)NCCC(c2ccccc2)c2ccccc2)cc1)N1CCOCC1	11	18	5	61*	0
COc1ccccc1NC(=S)N/N=C/c1cccc(C)c1	30	-20	9	19	5
COc1ccc(-n2c(-c3cc(-c4ccccc4)sc3N)n[nH]c2=S)cc1	15	1	13	46	1
COc1ccccc1/C=C1\SC(=O)N(CC(=O)N(C)C2CCS(=O)(=O)C2)C1=O (stereo unspecified)	1	3	2	9	0
CN(C)S(=O)(=O)c1cccc(-c2nnc(SCC(=O)NCCCCCC(=O)O)n2-c2ccc(F)cc2)c1	-12	4	4	-6	1
Cc1cc(N2CCN(C)CC2)ccc1NC(=O)c1cccc(S(=O)(=O)N2CCc3ccccc3C2)c1	5	-11	0	75*	1
CSc1ccccc1NC(=O)c1noc(C)c1[N+](=O)[O-]	-9	7	-3	-13	0
FC(F)(F)c1cc(-c2ccccc2)nc(N2CCCCCC2)n1	38	-2	7	10	0
NC(=O)C1CCN(S(=O)(=O)c2cccc(C(=O)O)c2)CC1	-3	0	0	3	0
O=C(O)c1ccc(Cn2c(SCc3cc(=O)n4cc(Br)ccc4n3)nc3ccsc3c2=O)cc1	-3	112*	1	8	-2
CC(C)Oc1ccc(C(=O)OCC(=O)NCCNC(=O)COC(=O)c2ccc(OC(C)C)cc2)cc1	-16	-5	-6	-9	0
COc1ccc(N2CCN(C(=O)CSc3nnc(-c4ccco4)n3C)CC2)cc1	4	17	-4	9	0
O=[N+]([O-])c1ccc(Nc2nc(NC3CCCCC3)nc(N3CCCC3)n2)cc1	-3	19	5	65*	0
S=C(N/N=C/c1ccc(Br)cc1)N1CCCCC1	55*	10	32	2	2
Cc1ccc(-c2cc3nc(C)cc(C)n3n2)cc1	12	26	3	-19	2
Clc1ccc(SCCOCCN2CCCCC2)cc1	1	-42	0	?	0
COc1cc(C(=O)OCC(=O)Nc2cccc(S(=O)(=O)N3CCCC3)c2)ccc1OCC(C)C	-4	-5	9	2	0
C=CCNC(=O)CSCc1ccc(Br)cc1	-10	7	-1	-3	-1
COc1ccc(Cl)cc1C(=O)NNC(=O)COC(=O)CC(NC(C)=O)c1ccccc1 (stereo unspecified)	8	0	2	-8	-2
Cc1ccc2nc(Nc3nc(-c4ccccc4)cc(=O)[nH]3)nc(C)c2c1	33	3	25	32	-1
O=C(Nc1nnc(-c2ccc(F)cc2)o1)c1cccc([N+](=O)[O-])c1	-8	91*	-6	51	0
COC(=O)C(C)Nc1cccc(Br)c1 (stereo unspecified)	-7	-8	-1	-13	0
